{"source": "ChEMBL document CHEMBL1154033", "about": "“Synthesis and enzymatic evaluation of novel partially fluorinated thiol dual ACE/NEP inhibitors” (Bioorg Med Chem Lett, 2009)", "key": {"[1]": {"target": "Angiotensin-converting enzyme (Homo sapiens, UniProt P12821)", "sequence (P12821 whole entry)": "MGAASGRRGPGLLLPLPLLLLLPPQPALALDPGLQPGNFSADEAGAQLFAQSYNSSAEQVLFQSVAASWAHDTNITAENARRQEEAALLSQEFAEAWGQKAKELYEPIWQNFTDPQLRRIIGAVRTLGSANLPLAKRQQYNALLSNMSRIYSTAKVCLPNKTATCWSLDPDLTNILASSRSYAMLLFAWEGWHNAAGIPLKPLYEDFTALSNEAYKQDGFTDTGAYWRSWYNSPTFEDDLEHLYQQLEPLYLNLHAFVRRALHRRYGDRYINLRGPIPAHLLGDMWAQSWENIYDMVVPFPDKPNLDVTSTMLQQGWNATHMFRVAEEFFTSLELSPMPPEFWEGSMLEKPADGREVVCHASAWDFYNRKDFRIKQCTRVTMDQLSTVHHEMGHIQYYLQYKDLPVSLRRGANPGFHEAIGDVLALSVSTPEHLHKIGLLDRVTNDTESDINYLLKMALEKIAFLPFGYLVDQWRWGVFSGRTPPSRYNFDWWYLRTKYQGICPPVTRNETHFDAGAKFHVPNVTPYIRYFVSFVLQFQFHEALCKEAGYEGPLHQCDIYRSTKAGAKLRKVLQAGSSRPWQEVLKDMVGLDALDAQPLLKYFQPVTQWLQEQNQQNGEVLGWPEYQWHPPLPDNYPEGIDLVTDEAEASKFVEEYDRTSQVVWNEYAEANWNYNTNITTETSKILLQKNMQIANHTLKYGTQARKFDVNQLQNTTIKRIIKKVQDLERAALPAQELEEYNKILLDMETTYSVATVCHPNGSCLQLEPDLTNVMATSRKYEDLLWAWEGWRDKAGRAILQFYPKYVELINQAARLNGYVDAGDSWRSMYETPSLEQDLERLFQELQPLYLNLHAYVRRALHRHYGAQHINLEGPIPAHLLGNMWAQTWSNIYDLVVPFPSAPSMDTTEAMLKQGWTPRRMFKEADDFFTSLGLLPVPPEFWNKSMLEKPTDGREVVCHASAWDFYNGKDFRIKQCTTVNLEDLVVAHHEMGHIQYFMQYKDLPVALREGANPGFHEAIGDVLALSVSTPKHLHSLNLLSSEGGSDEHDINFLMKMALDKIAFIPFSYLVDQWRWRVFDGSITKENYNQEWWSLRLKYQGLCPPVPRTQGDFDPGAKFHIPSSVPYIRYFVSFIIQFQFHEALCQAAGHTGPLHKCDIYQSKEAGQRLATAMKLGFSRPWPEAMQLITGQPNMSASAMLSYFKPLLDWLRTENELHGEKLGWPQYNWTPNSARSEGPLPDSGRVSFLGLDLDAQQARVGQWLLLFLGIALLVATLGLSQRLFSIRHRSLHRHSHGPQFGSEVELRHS", "experiment": "Inhibition of human recombinant ACE by fluorimetry"}, "[2]": {"target": "T1, Endothelin-converting enzyme 1 (Homo sapiens, UniProt P42892)", "T1 sequence (P42892 whole entry)": "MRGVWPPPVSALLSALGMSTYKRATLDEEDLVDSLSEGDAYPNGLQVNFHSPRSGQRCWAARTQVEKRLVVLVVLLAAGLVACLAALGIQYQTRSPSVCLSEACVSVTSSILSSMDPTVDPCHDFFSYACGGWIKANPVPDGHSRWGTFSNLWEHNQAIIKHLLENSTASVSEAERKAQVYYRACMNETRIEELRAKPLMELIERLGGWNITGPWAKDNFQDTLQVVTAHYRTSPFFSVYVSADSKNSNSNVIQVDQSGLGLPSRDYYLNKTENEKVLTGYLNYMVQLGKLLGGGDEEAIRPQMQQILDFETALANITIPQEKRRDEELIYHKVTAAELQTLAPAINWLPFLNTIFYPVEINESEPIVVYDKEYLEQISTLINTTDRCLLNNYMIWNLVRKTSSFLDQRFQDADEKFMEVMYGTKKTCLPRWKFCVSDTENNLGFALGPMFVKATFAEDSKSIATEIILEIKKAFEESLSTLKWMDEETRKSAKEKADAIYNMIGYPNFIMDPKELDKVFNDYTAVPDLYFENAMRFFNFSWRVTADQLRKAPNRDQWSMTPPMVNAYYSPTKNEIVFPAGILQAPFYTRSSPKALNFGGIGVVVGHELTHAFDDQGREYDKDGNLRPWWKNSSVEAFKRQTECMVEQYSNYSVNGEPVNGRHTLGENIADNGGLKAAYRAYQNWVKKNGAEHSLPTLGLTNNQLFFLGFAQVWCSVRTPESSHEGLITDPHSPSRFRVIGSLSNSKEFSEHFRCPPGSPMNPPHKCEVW", "experiment": "Inhibition of human recombinant ECE1 by fluorimetry"}, "Neprilysin": {"target": "T2, Neprilysin (Sus scrofa, UniProt P19621)", "T2 sequence (P19621 whole entry)": "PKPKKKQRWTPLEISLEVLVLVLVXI", "experiment": "Inhibition of pig kidney NEP by fluorimetry", "method_in_brief": "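Fluorescence was read at λex 340 nm and λem 530 nm. IC50 was derived from inhibition curves, and the assay was validated with a reference inhibitor IC50.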"}}, "data": [{"smiles": "O=C(CC(S)C(F)(F)F)NC(Cc1ccc(O)cc1)C(=O)O", "note": "(stereo not drawn)", "values": [{"measurement": "IC50", "setting": "[1]", "value": 160, "unit": "nM"}, {"measurement": "IC50", "setting": "[2]", "value": "> 10000", "unit": "nM"}, {"measurement": "IC50", "setting": "Neprilysin", "value": 80, "unit": "nM"}]}, {"smiles": "CC(C)CC(S)CC(=O)NC(Cc1ccccc1)C(=O)O", "note": "(stereo not drawn)", "values": [{"measurement": "IC50", "setting": "[1]", "value": "> 10000", "unit": "nM"}, {"measurement": "IC50", "setting": "[2]", "value": "> 10000", "unit": "nM"}, {"measurement": "IC50", "setting": "Neprilysin", "value": 41, "unit": "nM"}]}, {"smiles": "O=C(CC(S)C(F)(F)F)NC(Cc1ccccc1)C(=O)O", "note": "(stereo not drawn)", "values": [{"measurement": "IC50", "setting": "[1]", "value": 830, "unit": "nM"}, {"measurement": "IC50", "setting": "[2]", "value": "> 10000", "unit": "nM"}, {"measurement": "IC50", "setting": "Neprilysin", "value": 300, "unit": "nM"}]}, {"smiles": "O=C(CC(S)C(F)(F)C(F)(F)F)NC(Cc1ccccc1)C(=O)O", "note": "(stereo not drawn)", "values": [{"measurement": "IC50", "setting": "[1]", "value": 1010, "unit": "nM"}, {"measurement": "IC50", "setting": "[2]", "value": 2420, "unit": "nM"}, {"measurement": "IC50", "setting": "Neprilysin", "value": 1150, "unit": "nM"}]}, {"smiles": "CC(C)CC(S)CC(=O)NC(Cc1ccccc1)C(=O)NC(Cc1ccc(O)cc1)C(=O)O", "note": "(stereo not drawn)", "values": [{"measurement": "IC50", "setting": "Neprilysin", "value": 50, "unit": "nM"}]}, {"smiles": "O=C(CC(S)C(F)(F)F)NC(Cc1ccccc1)C(=O)NC(Cc1ccc(O)cc1)C(=O)O", "note": "(stereo not drawn)", "values": [{"measurement": "IC50", "setting": "[1]", "value": 280, "unit": "nM"}, {"measurement": "IC50", "setting": "[2]", "value": "> 10000", "unit": "nM"}, {"measurement": "IC50", "setting": "Neprilysin", "value": 430, "unit": "nM"}]}, {"smiles": "O=C(CC(S)C(F)(F)F)NC(Cc1ccc(F)cc1)C(=O)O", "note": "(stereo not drawn)", "values": [{"measurement": "IC50", "setting": "[1]", "value": 300, "unit": "nM"}, {"measurement": "IC50", "setting": "[2]", "value": "> 10000", "unit": "nM"}, {"measurement": "IC50", "setting": "Neprilysin", "value": 230, "unit": "nM"}]}, {"smiles": "O=C(CC(S)C(F)(F)F)NC(Cc1c[nH]c2ccccc12)C(=O)O", "note": "(stereo not drawn)", "values": [{"measurement": "IC50", "setting": "[1]", "value": 400, "unit": "nM"}, {"measurement": "IC50", "setting": "[2]", "value": "> 10000", "unit": "nM"}, {"measurement": "IC50", "setting": "Neprilysin", "value": 580, "unit": "nM"}]}, {"smiles": "O=C(O)CNC(=O)C(CS)Cc1ccccc1", "note": "(stereo not drawn) [THIORPHAN]", "values": [{"measurement": "IC50", "setting": "Neprilysin", "value": 6.2, "unit": "nM"}]}]}
